Results on 26 molecules are retold here after PubChem BioAssay.

Each structure is given as a SMILES string. Calls of active or inactive are those of the source. Unless noted, the rule behind the calls is not given here.

The target in assay [1] is Pantothenate synthetase (Mycobacterium tuberculosis (strain ATCC 25618 / H37Rv)) (UniProt P9WIL5). Nature of the assay: Recombinant Mtb pantothenate synthetase (PanC) inhibitors, coupled enzyme, confirmatory (AID 375).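 Note: 0% = full reaction with vehicle and 100% = no enzyme background.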 As to conditions: coupled enzyme assay; at 10 µM, stronger effect = higher value.
A short description of assay [2]: reducers of endogenous Her2 protein level, primary screen, SKBR3 breast tumor cells, AlphaScreen, ATP viability (AID 461;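 active = Her2 level under about 52% in both replicate screens, with viability over 70% of control, limit read from the data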;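 for Her2 level: lower value means less Her2 protein in the cells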;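 for viability: percent of carrier control wells set as 100% viability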). As to conditions: 18-24 h, measured here: SKBR3 viability, ATP luminescence, at 10 µM. A general note: Bead proximity is the source of the signal in Alpha formats.
Assay [3] deals with Receptor tyrosine-protein kinase erbB-2 (Homo sapiens) (UniProt P04626). The assay is described as above. As to conditions: 18-24 h, at 10 µM, stronger effect = lower value.
Assay [4] in a line: SK-BR-3 cell growth inhibitors, pilot screen, 24 h, human (AID 572;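 active = viability at or below 10% of carrier control in both of two separate runs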;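 note: compound exposure lasted between 18 and 24 h rather than exactly 24 h; 100% = carrier-treated control wells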). As to conditions: SK-BR-3 viability, CellTiter-Glo luminescence, at 10 µM, stronger effect = lower value. On the technique in general: Cellular ATP, detected with luciferase, serves as a proxy for viable cell number.
Assay [5] can be described thus: HUVEC growth inhibition – cell-based, human, primary screen (AID 575;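 active = viability at or below 30% in both replicate assays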;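 note: 100% = median of untreated cell wells with 0.1% DMSO on each plate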). As to conditions: HUVEC proliferation, CellTiter-Glo luminescence, 72 h; at 10 µM; stronger effect = lower value. In short, it runs like this:
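Timing: 72 h treatment at 37 °C; material: HUVEC primary cells; technique: CellTiter-Glo luminescence measuring cellular ATP; controls: vehicle and MePR control wells; measure: percent of median DMSO-control luminescence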

Assay [6] is described as follows: growth inhibitors of H69AR lung tumor, primary screen, human, duplicate replicates (AID 580;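 active = viability at or under a set limit in both replicates, limit being median viability minus 3 SD, cut at about 48% in these data, passing the limit was not always enough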;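 note: 100% = mean luminescence of untreated wells and 0% = no signal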). As to conditions: H69AR lung tumor cells viability, ATP luminescence, 72 h; at 10 µM; stronger effect = lower value.
Assay [7] in a line: reversal of MRP1-mediated doxorubicin resistance, pilot screen, H69AR cells, doxorubicin co-treatment (AID 601;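 active = viability loss from added drug above about 55%, and viability with drug at most 40%, in both replicates, limit read from the data, passing the limit was not always enough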). As to conditions: CellTiter-Glo, 72 h, at 10 µM; for differential viability (reversal): stronger effect = higher value.
A short description of assay [8]: 384-well plate pilot, post-Golgi transport modulator project, inhibition of yeast transport mutant growth (AID 636; in the data active = inhibition above about 31%). As to conditions: absorbance 615 nm, about 18 h, stronger effect = higher value.
Assay [9] can be described thus: growth suppression of yeast trafficking mutant, preliminary HTS, modulators of trafficking downstream of Golgi apparatus project, 1536-format plate, OD 615 nm (AID 637; in the data active = inhibition above about 30%). As to conditions: yeast transport mutant growth, absorbance 615 nm, 18 h; stronger effect = higher value.
Where [10] appears, read: H69AR cells + 2 uM doxorubicin, measured here: viability with 2 uM doxorubicin, stronger effect = lower value.
The mark [11] stands for this setting: H69AR cells, compound alone cytotoxicity.

Sequence of Receptor tyrosine-protein kinase erbB-2 (Homo sapiens) (P04626 whole entry, looked up): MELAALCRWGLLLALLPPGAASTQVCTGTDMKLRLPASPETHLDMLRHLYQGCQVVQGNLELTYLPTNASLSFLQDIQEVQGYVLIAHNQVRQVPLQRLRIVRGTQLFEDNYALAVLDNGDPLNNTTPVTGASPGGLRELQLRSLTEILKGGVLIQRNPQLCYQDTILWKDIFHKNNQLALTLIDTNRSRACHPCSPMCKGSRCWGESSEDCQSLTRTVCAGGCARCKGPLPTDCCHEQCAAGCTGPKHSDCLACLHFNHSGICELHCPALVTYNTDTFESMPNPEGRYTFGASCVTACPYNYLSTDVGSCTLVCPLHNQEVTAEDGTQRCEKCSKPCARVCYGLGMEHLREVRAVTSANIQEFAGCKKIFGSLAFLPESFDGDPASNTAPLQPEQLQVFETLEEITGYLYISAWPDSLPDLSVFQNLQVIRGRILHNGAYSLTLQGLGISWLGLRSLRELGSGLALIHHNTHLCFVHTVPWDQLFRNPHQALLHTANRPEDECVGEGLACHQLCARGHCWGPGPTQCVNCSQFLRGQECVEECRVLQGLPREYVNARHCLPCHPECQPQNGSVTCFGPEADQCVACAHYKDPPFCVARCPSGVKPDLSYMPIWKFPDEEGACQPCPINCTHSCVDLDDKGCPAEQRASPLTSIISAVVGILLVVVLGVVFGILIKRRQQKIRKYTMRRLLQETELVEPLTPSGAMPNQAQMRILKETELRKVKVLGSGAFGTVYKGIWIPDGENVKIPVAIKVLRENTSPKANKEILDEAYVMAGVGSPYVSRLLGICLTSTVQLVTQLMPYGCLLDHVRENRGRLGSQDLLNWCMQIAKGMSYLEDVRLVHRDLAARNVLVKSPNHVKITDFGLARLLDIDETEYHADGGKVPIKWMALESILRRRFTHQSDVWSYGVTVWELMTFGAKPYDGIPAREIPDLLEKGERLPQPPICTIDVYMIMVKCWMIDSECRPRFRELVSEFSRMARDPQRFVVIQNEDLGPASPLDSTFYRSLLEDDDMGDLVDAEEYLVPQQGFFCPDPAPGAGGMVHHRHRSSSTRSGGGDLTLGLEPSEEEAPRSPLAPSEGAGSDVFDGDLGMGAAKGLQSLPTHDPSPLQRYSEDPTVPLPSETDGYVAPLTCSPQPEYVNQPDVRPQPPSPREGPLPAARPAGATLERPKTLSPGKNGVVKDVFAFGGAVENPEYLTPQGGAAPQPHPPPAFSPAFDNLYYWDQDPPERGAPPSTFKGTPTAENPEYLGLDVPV
Sequence of Pantothenate synthetase (Mycobacterium tuberculosis (strain ATCC 25618 / H37Rv)) (P9WIL5 whole entry, looked up): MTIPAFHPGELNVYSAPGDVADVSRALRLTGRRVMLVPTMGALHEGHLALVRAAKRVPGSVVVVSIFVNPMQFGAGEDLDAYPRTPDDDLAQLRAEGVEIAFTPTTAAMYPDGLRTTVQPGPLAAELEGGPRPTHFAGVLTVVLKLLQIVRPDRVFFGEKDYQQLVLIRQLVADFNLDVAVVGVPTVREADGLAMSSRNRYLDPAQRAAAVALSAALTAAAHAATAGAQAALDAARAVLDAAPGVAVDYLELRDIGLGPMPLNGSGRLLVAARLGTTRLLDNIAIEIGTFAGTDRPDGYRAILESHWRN

As for `CCC(COC(=O)c1cc(OC)c(OC)c(OC)c1)(c1ccccc1)N(C)C` (centres undefined), in assay [1], the inhibition (commonly the change of the read-out against control, counted positive when it falls) was 2% (inactive). Further, the viability – broadly, a read-out of living cells in per cent, often relative to untreated cells – in assay [2] was 87.5%; in assay [4], 87.5% (inactive); in assay [5] it was 104% (inactive); in [6], 87.6% (inactive); in assay [7] (setting [10]), 75.7%; in assay [7] (setting [11]), 87.6%. Also, the Her2 level in [3] was 107% (inactive). Further, the differential viability (reversal) in assay [7] (H69AR cells + 2 uM doxorubicin) was 11.9% (inactive).
With `C[N+]1(C)CCc2cc3c(cc2[C@H]1[C@@H]1OC(=O)c2c1ccc1c2OCO1)OCO3`, in [1], the inhibition is 0% (inactive). The viability in [2] was 89.5%; in assay [4] it was 89.5% (inactive); in [5], 87.1% (inactive); in [6], 113% (inactive); in assay [7] (setting [10]), 105%; in assay [7] (setting [11]), 113%. Also, the Her2 level in [3] is 102% (inactive). Further, in [7] (H69AR cells + 2 uM doxorubicin), the differential viability (reversal) was 7.33% (inactive).
As to `O=C(OCC#CCSc1nc2ccccc2o1)c1ccco1`, the inhibition in assay [1] is 0% (inactive).
Same read-out and setting: then `Oc1cc(NCc2cccnc2)ccc1-c1nc2ccccc2o1`, with 0% (inactive); and `CCOc1ccc(-c2nnn(CCC(=O)O)n2)cc1OC`, with 0% (inactive).
In the case of `c1ccc2c(c1)OCC(C1=NCCN1)O2` (centres undefined), the inhibition in assay [1] was 0% (inactive). In addition, the viability in assay [2] is 104%; in [4] it was 104% (inactive); in assay [5], 108% (inactive); in assay [6], 81.4% (inactive); in [7] (setting [10]), 72.2%; in assay [7] (setting [11]), 81.4%. For the same molecule, in [3], the Her2 level was 108% (inactive). Besides, the differential viability (reversal) in assay [7] (H69AR cells + 2 uM doxorubicin) is 9.15% (inactive).
On to `CCOC(=O)C1=C(c2ccccc2)N2CCS(=O)(=O)N=C2S1`, for which the inhibition in assay [1] is 0% (inactive).
Still for that read-out and setting: then `CCn1c(SCc2nc3ccccc3c(=O)[nH]2)nnc1-c1cccnc1`, with 4% (inactive); and `COC(=O)COc1ccc(S(=O)(=O)NCCC2=CCCCC2)cc1`, with 2% (inactive).
As for `COc1ccc(OC)c([C@@H](O)[C@H](C)NC(C)(C)C)c1`, in assay [1], the inhibition is 6% (inactive). In addition, the viability in assay [2] is 100%; in assay [4], 100% (inactive); in assay [5] it was 92.3% (inactive); in assay [6], 97.5% (inactive); in assay [7] (setting [10]), 98.5%; in assay [7] (setting [11]) it was 97.5%. For the same molecule, the Her2 level in assay [3] is 120% (inactive). In addition, the differential viability (reversal) in [7] (H69AR cells + 2 uM doxorubicin) was -0.98% (inactive).
As for `CC1CCN(CCCNC(=O)c2coc3nc4ccccc4nc23)CC1`, the inhibition in [1] is 1% (inactive).
Still for that read-out and setting: with `COc1ccccc1OCCOCCn1cnc2ccccc2c1=O` the figure was 0% (inactive); with `COC(=O)c1ccc(CSc2nc(-c3ccc(OC)cc3)nc3c2c(=O)n(C)c(=O)n3C)o1`, 10% (inactive).
Take `O=S(=O)(Cc1ccc(Cl)cc1)Nc1ccc2c(c1)OCO2`: the inhibition in assay [1] is 7% (inactive).
`COc1ccc2[nH]cc(CCN(C)C)c2c1`: the inhibition in assay [1] was 0% (inactive). In addition, the viability in assay [2] was 108%; in assay [4], 108% (inactive); in [5] it was 86.3% (inactive); in assay [6], 108% (inactive); in [7] (setting [10]) it was 99.5%; in [7] (setting [11]), 108%. Also, the Her2 level in assay [3] was 126% (inactive). Further, the differential viability (reversal) in assay [7] (H69AR cells + 2 uM doxorubicin) is 8.63% (inactive).
For the molecule `O=C(O)Cn1cc(C(=O)c2ccco2)c2ccccc21`, in [1], the inhibition is 4% (inactive).
Still for that read-out and setting: then `CS(=O)(=O)N(CC(=O)Nc1ccc2c(c1)OCCO2)Cc1ccccc1`, with 2% (inactive); and `CCOC(=O)c1ccc(N=c2sc(C(=O)OC)cc(=O)n2Cc2ccco2)cc1`, with 0% (inactive).
The same measure, in the same setting: with `C=CCn1c(SCC(=O)Nc2cccc(OC)c2)nnc1-c1cccnc1` the figure was 0% (inactive).
`COc1ccc(OC)c(Nc2nc(-c3cccs3)cs2)c1`: the inhibition in assay [1] is 0% (inactive).
On to `CN1CCN(C(=O)OC2c3nccnc3C(=O)N2c2ccc(Cl)cn2)CC1` (centres undefined), for which, in assay [1], the inhibition was 8% (inactive). The viability in assay [2] was 91.5%; in assay [4], 91.5% (inactive); in assay [5] it was 106% (inactive); in assay [6], 94.1% (inactive); in assay [7] (setting [10]) it was 98.1%; in assay [7] (setting [11]), 94.1%. Further, the Her2 level in assay [3] was 108% (inactive). The differential viability (reversal) in assay [7] (H69AR cells + 2 uM doxorubicin) was -3.97% (inactive).
Consider `Oc1ccc(C2NCc3ccccc3-n3cccc32)cc1Cl` (centres undefined), for which the inhibition in [1] is 0% (inactive); in assay [8] it was -6.18% (inactive); in [9], -3.17% (inactive). Moreover, the viability in assay [2] was 98.5%; in [4], 98.5% (inactive); in assay [5], 112% (inactive); in assay [6], 83.8% (inactive); in assay [7] (setting [10]) it was 82.7%; in [7] (setting [11]), 83.8%. For the same molecule, the Her2 level in assay [3] was 74.5% (inactive). For the same molecule, the differential viability (reversal) in assay [7] (H69AR cells + 2 uM doxorubicin) is 1.1% (inactive).
Turning to `O=c1[nH]c(=O)n(CCc2ccc(F)cc2)c(O)c1C=NCCCn1ccnc1`, the inhibition in [1] was 0% (inactive); in assay [8], -4.8% (inactive); in assay [9] it was 3.28% (inactive). The viability in assay [2] was 114%; in assay [4] it was 114% (inactive); in assay [5] it was 99.5% (inactive); in assay [6], 102% (inactive); in assay [7] (setting [10]), 86.8%; in [7] (setting [11]), 102%. The Her2 level in [3] is 84% (inactive). For the same molecule, the differential viability (reversal) in [7] (H69AR cells + 2 uM doxorubicin) was 15.3% (inactive).
With `C=CCn1c(O)c(C(C)=NCc2cccnc2)c(=O)[nH]c1=O`, the inhibition was 0% (inactive) in assay [1], -6.49% (inactive) in assay [8] and -1.33% (inactive) in assay [9]. Besides, the viability in assay [2] was 104%; in assay [4], 104% (inactive); in assay [5], 88.1% (inactive); in [6], 92.2% (inactive); in assay [7] (setting [10]), 87.4%; in assay [7] (setting [11]), 92.2%. Further, the Her2 level in [3] was 113% (inactive). In addition, the differential viability (reversal) in [7] (H69AR cells + 2 uM doxorubicin) is 4.8% (inactive).
With `COCCOC(=O)C1=C(N)Oc2c(c(=O)oc3ccccc23)C1c1ccncc1` (centres undefined), the inhibition in assay [1] was 10% (inactive); in assay [8], -2.76% (inactive); in assay [9], -2.22% (inactive). Besides, the viability in assay [2] is 122%; in assay [4] it was 122% (inactive); in [5], 98.5% (inactive); in assay [6] it was 92% (inactive); in assay [7] (setting [10]), 87.7%; in assay [7] (setting [11]), 92%. In addition, the Her2 level in assay [3] is 72% (inactive). Further, in assay [7] (H69AR cells + 2 uM doxorubicin), the differential viability (reversal) is 4.34% (inactive).
With `CCN1CCN(c2ncnc3ccc(Br)cc23)CC1`, the inhibition in [1] was 0% (inactive); in assay [8], -0.79% (inactive); in assay [9], 5.25% (inactive). The viability was 100% in [2]; 100% (inactive) in assay [4]; 59.2% (inactive) in assay [5]; 91.2% (inactive) in assay [6]; 100% in assay [7] (setting [10]); 91.2% in assay [7] (setting [11]). The Her2 level in [3] is 110% (inactive). For the same molecule, the differential viability (reversal) in assay [7] (H69AR cells + 2 uM doxorubicin) was -8.96% (inactive).
